Data reported in ChEMBL document CHEMBL1129436, “Novel peptidyl alpha-keto amide inhibitors of calpains and other cysteine proteases” (J Med Chem, 1996).

What was measured:
Cathepsin B [1] = target: T1, Cathepsin B (Homo sapiens, UniProt P07858); experiment: Inhibition of human cathepsin B
Summary of the method: (§1)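 Bovine or human cathepsin B, assayed in 20 mM sodium acetate, pH 5.2, with 0.5 mM dithiothreitol and 2% DMSO. The two enzyme sources were used interchangeably. Ki was taken from Dixon plots, with triplicate assays plotted as 1/v versus inhibitor concentration.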

Cathepsin B [2] = target: Cathepsin B (Bos taurus, UniProt P07688); experiment: Inhibition of bovine cathepsin B; summary of the method: as §1
[3] = target: T2, Calpain-1 catalytic subunit (Homo sapiens, UniProt P07384); experiment: Inhibition of the cysteine protease human Calpain 1
T2 sequence (P07384 whole entry): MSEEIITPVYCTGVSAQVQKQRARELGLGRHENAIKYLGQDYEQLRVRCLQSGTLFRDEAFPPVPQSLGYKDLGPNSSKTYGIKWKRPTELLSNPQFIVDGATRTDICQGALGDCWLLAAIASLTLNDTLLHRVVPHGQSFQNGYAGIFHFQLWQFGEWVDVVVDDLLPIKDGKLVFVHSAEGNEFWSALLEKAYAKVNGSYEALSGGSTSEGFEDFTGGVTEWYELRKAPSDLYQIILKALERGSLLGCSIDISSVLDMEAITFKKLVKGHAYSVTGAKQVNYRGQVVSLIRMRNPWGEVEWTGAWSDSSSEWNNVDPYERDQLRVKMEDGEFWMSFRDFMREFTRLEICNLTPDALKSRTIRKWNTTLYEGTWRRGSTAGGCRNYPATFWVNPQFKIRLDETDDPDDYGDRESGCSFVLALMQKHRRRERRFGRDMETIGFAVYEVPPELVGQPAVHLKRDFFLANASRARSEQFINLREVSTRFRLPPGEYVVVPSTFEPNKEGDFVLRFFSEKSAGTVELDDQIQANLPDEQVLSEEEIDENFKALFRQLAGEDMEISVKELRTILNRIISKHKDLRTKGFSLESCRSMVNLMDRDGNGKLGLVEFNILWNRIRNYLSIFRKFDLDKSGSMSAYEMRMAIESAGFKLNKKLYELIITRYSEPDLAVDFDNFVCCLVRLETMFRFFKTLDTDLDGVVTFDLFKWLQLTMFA
Summary of the method: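 Calpain assay in 25 mM Tris, pH 8.0, with 10 mM CaCl₂ and 5% DMSO. […] hydrolysis was read as initial velocity (t = 30-60 s) after a 30 s delay, at room temperature. Five or more inhibitor concentrations (not above 2 × K_obs) were used at two fixed substrate levels. Ki came from Dixon plots (1/v vs I) averaged over triplicates.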

Cathepsin B [4] = target: T1, Cathepsin B; experiment: Compound was evaluated for the inhibition of Cathepsin B; summary of the method: as §1
Cathepsin B [5] = target: T1, Cathepsin B; experiment: Compound was evaluated for the inhibition of Cathepsin B; Gives nonlinear dixon plots; summary of the method: as §1
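For IC in this document: measured as membrane permeability of platelets.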

Row | Structure (SMILES) | Ki (Cathepsin B [1]) [nM] | IC (Rattus norvegicus) [µM] | Ki (Cathepsin B [2]) [nM] | Ki [3] [nM] | Ki (Cathepsin B [4]) [nM] | Ki (Cathepsin B [5])
1 | CCC(NC(=O)C(CC(C)C)NC(=O)OCc1ccccc1)C(=O)C(=O)NCCCc1ccccc1 (centres undefined) | 200 | 100 | – | – | – | –
2 | CCNC(=O)C(=O)C(Cc1ccccc1)NC(=O)C(CC(C)C)NC(=O)OCc1ccccc1 (centres undefined) | 6000 | 22 | – | – | – | –
3 | CCC(NC(=O)C(CC(C)C)NC(=O)OCc1ccccc1)C(=O)C(=O)NCCc1c[nH]c2ccccc12 (centres undefined) | – | 180 | 31 | 300 | – | –
4 | CCC(NC(=O)C(CC(C)C)NC(=O)OCc1ccccc1)C(=O)C(=O)NCCN1CCOCC1 (centres undefined) | 2500 | 23 | – | 1000 | – | –
5 | CC(C)CC(NC(=O)OCc1ccccc1)C(=O)NC(Cc1ccccc1)C(=O)C(=O)NCCCN1CCOCC1 (centres undefined) | 13000 | 54 | – | 120 | – | –
6 | CCC(NC(=O)C(CC(C)C)NC(=O)OCc1ccccc1)C(=O)C(=O)NCc1cccnc1 (centres undefined) | 1200 | > 300 | – | – | – | –
7 | CCC(NC(=O)C(CC(C)C)NC(=O)OCc1ccccc1)C(=O)C(=O)NCCO (centres undefined) | 4500 | 78 | – | 800 | – | –
8 | CCC(NC(=O)C(CC(C)C)NC(=O)OCc1ccccc1)C(=O)C(=O)NCC1CCCO1 (centres undefined) | 4500 | 22 | – | 330 | – | –
9 | CCC(NC(=O)C(CC(C)C)NC(=O)OCc1ccccc1)C(=O)C(=O)NCCCN1CCOCC1 (centres undefined) | 6900 | 45 | – | 140 | – | –
10 | CCNC(=O)C(=O)C(CC)NC(=O)C(CC(C)C)NC(=O)OCc1ccccc1 (centres undefined) | 2400 | 100 | – | – | – | –
11 | CC(C)CC(NC(=O)OCc1ccccc1)C(=O)NC(Cc1ccccc1)C(=O)C(=O)NCCc1ccccc1 (centres undefined) | – | 100 | – | – | 9300 | –
12 | CCC(NC(=O)C(CC(C)C)NC(=O)OCc1ccccc1)C(=O)C(=O)NCc1ccccc1 (centres undefined) | 2000 | 30 | – | – | – | –
13 | CCC(NC(=O)C(CC(C)C)NC(=O)OCc1ccccc1)C(=O)C(=O)NCc1ccccn1 (centres undefined) | 3000 | 110 | – | 640 | – | –
14 | CCC(NC(=O)C(CC(C)C)NC(=O)OCc1ccccc1)C(=O)C(=O)NCCOCCO (centres undefined) | 2000 | 58 | – | – | – | –
15 | CCC(NC(=O)C(CC(C)C)NC(=O)OCc1ccccc1)C(=O)C(=O)NCCc1ccccc1 (centres undefined) | 1300 | 50 | – | – | – | –
16 | CCC(NC(=O)C(CC(C)C)NC(=O)C(c1ccccc1)c1ccccc1)C(=O)C(=O)NCC(O)c1ccccc1 (centres undefined) | – | 180 | 170 | 750 | – | –
17 | CCCC(NC(=O)C(CC(C)C)NC(=O)OCc1ccccc1)C(=O)C(=O)NCCCN1CCOCC1 (centres undefined) | 4200 | 18 | – | 250 | – | –
18 | CCC(NC(=O)C(CC(C)C)NC(=O)OCc1ccccc1)C(=O)C(=O)NCCCCCO (centres undefined) | 280 | 54 | – | – | – | –
19 | CC(C)CC(NC(=O)C(c1ccccc1)c1ccccc1)C(=O)NC(Cc1ccccc1)C(=O)C(=O)NCc1ccccn1 (centres undefined) | 2200 | > 300 | – | 1100 | – | –
20 | CCC(NC(=O)C(CC(C)C)NC(=O)OCc1ccccc1)C(=O)C(=O)NCCc1ccc(O)cc1 (centres undefined) | – | 23 | – | 380 | – | Non linear Dixon plots
21 | CCC(NC(=O)C(CC(C)C)NC(=O)OCc1ccccc1)C(=O)C(=O)NCc1cc(OC)cc(OC)c1 (centres undefined) | 1800 | 30 | – | 2300 | – | –
22 | CCC(NC(=O)C(CC(C)C)NC(=O)OCc1ccccc1)C(=O)C(=O)NCc1ccncc1 (centres undefined) | 6400 | 54 | – | 1100 | – | –
23 | CCC(NC(=O)C(CC(C)C)NC(=O)OCc1ccccc1)C(=O)C(=O)NCc1ccco1 (centres undefined) | 6000 | 58 | – | 800 | – | –
24 | CCC(NC(=O)C(CC(C)C)NC(=O)OCc1ccccc1)C(=O)C(=O)NCC1(C)CC(O)CC(C)(C)C1 (centres undefined) | 890 | 103 | – | 420 | – | –
25 | CC(C)CC(NC(=O)OCc1ccccc1)C(=O)NC(Cc1ccccc1)C(=O)C(=O)NCC(O)c1ccccc1 (centres undefined) | 2100 | 44 | – | 1300 | – | –
26 | CCCNC(=O)C(=O)C(Cc1ccccc1)NC(=O)C(CC(C)C)NC(=O)OCc1ccccc1 (centres undefined) | 3000 | 31 | – | 350 | – | –
27 | CC(C)CC(NC(=O)OCc1ccccc1)C(=O)NC(Cc1ccccc1)C(=O)C(=O)NCc1ccccc1 (centres undefined) | – | > 300 | – | – | 4600 | –
28 | CCC(NC(=O)C(CC(C)C)NC(=O)OCc1ccccc1)C(=O)C(=O)NCC(O)c1ccccc1 (centres undefined) | 370 | 69 | – | 1100 | – | –
